Reference: ChEMBL document CHEMBL1133924, “Inhibitors of bacterial enoyl acyl carrier protein reductase (FabI): 2,9-disubstituted 1,2,3,4-tetrahydropyrido[3,4-b]indoles as potential antibacterial agents” (Bioorg Med Chem Lett, 2001)
≈ marks a conversion by molar mass, not a printed value.

Key:
[1] = target: T1, Enoyl-[acyl-carrier-protein] reductase [NADH] FabI (Escherichia coli K-12, UniProt P0AEK4); experiment: Antibacterial activity against Escherichia coli Enoyl-[acyl-carrier-protein] reductase was determined
T1 sequence (P0AEK4 whole entry): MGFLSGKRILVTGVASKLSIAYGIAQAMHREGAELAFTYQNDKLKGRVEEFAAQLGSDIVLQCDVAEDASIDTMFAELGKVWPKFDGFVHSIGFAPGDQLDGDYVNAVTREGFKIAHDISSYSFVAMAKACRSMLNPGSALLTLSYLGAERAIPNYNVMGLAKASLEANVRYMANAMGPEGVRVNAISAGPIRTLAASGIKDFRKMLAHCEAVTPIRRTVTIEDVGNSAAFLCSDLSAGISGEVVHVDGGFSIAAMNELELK

[2] = test system: Staphylococcus aureus; experiment: In vitro antibacterial activity against Staphylococcus aureus FabI
[3] = target: T1, Enoyl-[acyl-carrier-protein] reductase [NADH] FabI; experiment: Antibacterial activity against Escherichia coli FabI
[4] = test system: Moraxella catarrhalis; experiment: In vitro antibacterial activity against Moraxella catarrhalis 1502 FabI
Procedure, shortened: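 Broth microdilution MIC in cation-adjusted Mueller–Hinton broth. Compounds were dissolved in DMSO, diluted 1:10 in water, then serially diluted. Each well received about 1×10⁶ cfu/mL inoculum. Plates were incubated at 35 °C in ambient air for 18–24 h.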

[5] = test system: Escherichia coli; experiment: In vitro antibacterial activity against Escherichia coli FabI
[6] = target: T2, Enoyl-[acyl-carrier-protein] reductase [NADPH] FabI (Staphylococcus aureus, UniProt Q6GI75); experiment: Antibacterial activity against Staphylococcus aureus FabI
T2 sequence (Q6GI75 whole entry): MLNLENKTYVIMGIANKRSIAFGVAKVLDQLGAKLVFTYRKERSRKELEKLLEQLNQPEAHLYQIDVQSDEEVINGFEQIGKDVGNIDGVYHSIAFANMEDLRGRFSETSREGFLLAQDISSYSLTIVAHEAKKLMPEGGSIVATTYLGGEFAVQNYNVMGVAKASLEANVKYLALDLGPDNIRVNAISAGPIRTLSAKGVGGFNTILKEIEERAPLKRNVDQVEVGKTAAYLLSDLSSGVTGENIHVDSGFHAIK

Compound	IC50 [1] [µM]	MIC [2] [µg/mL]	IC50 [3] [µM]	MIC [4] [µg/mL]	MIC [5] [µg/mL]	IC50 [6] [µM]
COC(=O)Cn1c2c(c3ccccc31)CCN(C(=O)c1ccc(O)cc1)C2	34.9					
O=C(c1ccc(O)cc1)N1CCc2c(n(Cc3ccccc3)c3ccccc23)C1	27					
O=C(c1ccc(Cl)cc1O)N1CCc2c(n(Cc3ccc(O)cc3)c3ccccc23)C1		1 (≈ 2.31 µM)	6.1	2 (≈ 4.62 µM)	> 64	0.16
O=C(c1ccc(O)cc1)N1CCc2c([nH]c3ccccc23)C1	18					
Cc1ccc(C(=O)N2CCc3c(n(Cc4ccc(O)cc4)c4ccccc34)C2)c(O)c1		1 (≈ 2.42 µM)	8.2	4 (≈ 9.7 µM)	> 64	0.12
COC(=O)CCCCn1c2c(c3ccccc31)CCN(C(=O)c1ccc(O)cc1)C2	26.8					
Cc1cc(O)c(C)c(O)c1C(=O)N1CCc2c(n(Cc3ccc(O)cc3)c3ccccc23)C1			> 50			> 50
CCCCc1ccc(C(=O)N2CCc3c(n(Cc4ccc(O)cc4)c4ccccc34)C2)cc1			> 50			0.51
Nc1ccc(Cn2c3c(c4ccccc42)CCN(C(=O)c2ccc(O)cc2)C3)cc1			21.4			0.67
CS(=O)(=O)c1ccc(Cn2c3c(c4ccccc42)CCN(C(=O)c2ccc(O)cc2)C3)cc1			4.5			0.33
O=C(c1ccc(O)cc1)N1CCc2c(c3ccccc3n2Cc2ccc(O)cc2)C1						32.4
Cn1c2c(c3ccccc31)CCN(C(=O)c1ccc(O)cc1)C2	11					
CNc1ccc(C(=O)N2CCc3c(n(Cc4ccc(O)cc4)c4ccccc34)C2)cc1			38.6			2.1
O=C(c1cccc(O)c1)N1CCc2c(n(Cc3ccc(O)cc3)c3ccccc23)C1			> 50			3.4
Oc1cc(Cl)ccc1Oc1ccc(Cl)cc1Cl		0.03 (≈ 0.104 µM)		0.06 (≈ 0.207 µM)	4 (≈ 13.8 µM)	
O=C(c1ccc(O)cc1)N1CCc2c(n(Cc3cccc(O)c3)c3ccccc23)C1	8.8					
O=C(O)c1ccc(Cn2c3c(c4ccccc42)CCN(C(=O)c2ccc(O)cc2)C3)cc1			> 50			8.7

Compound	IC50 [1] [µM]	MIC [2] [µg/mL]	IC50 [3] [µM]	MIC [4] [µg/mL]	MIC [5] [µg/mL]	IC50 [6] [µM]
O=C(c1ccc(Cl)cc1Cl)N1CCc2c(n(Cc3ccc(O)cc3)c3ccccc23)C1			35.8			1.8
O=C(c1cc(Cl)cc(Cl)c1O)N1CCc2c(n(Cc3ccc(O)cc3)c3ccccc23)C1			9.9			1.8
COC(=O)c1ccc(C(=O)N2CCc3c(n(Cc4ccc(O)cc4)c4ccccc34)C2)cc1			> 50			2
Cc1cc(C(=O)N2CCc3c(n(Cc4ccc(O)cc4)c4ccccc34)C2)ccc1O		1 (≈ 2.42 µM)	4.4	8 (≈ 19.4 µM)	> 64	0.18
COc1ccc(C(=O)N2CCc3c(n(Cc4ccc(O)cc4)c4ccccc34)C2)cc1			35.5			0.37
O=C(c1ccccc1)N1CCc2c(n(Cc3ccc(O)cc3)c3ccccc23)C1			2.7			0.49
O=C(c1ccc(O)c(Cl)c1)N1CCc2c(n(Cc3ccc(O)cc3)c3ccccc23)C1		1 (≈ 2.31 µM)	3.4	4 (≈ 9.24 µM)	> 64	0.16
O=C(c1ccccc1O)N1CCc2c(n(Cc3ccc(O)cc3)c3ccccc23)C1		4 (≈ 10 µM)	4.3	8 (≈ 20.1 µM)	> 64	0.72
Nc1ccc(C(=O)N2CCc3c(n(Cc4ccc(O)cc4)c4ccccc34)C2)cc1			4			1
O=C(c1ccc(O)cc1)N1CCc2c(n(Cc3ccc(O)cc3)c3ccccc23)C1		0.5 (≈ 1.25 µM)	4.2	8 (≈ 20.1 µM)	> 64	0.11
O=C(c1ccc(Cl)cc1)N1CCc2c(n(Cc3ccc(O)cc3)c3ccccc23)C1		4 (≈ 9.59 µM)	16.8	> 64	> 64	0.18
Cc1cc(C(=O)N2CCc3c(n(Cc4ccc(O)cc4)c4ccccc34)C2)cc(C)c1O			23			2.9
Cc1ccc(C(=O)N2CCc3c(n(Cc4ccc(O)cc4)c4ccccc34)C2)cc1		0.5 (≈ 1.26 µM)	5.2	> 64	> 64	0.24
O=C(c1ccc(O)cc1)N1CCc2c(n(Cc3ccc(F)cc3)c3ccccc23)C1			4.2			0.25
O=C(c1ccc(O)cc1)N1CCc2c([nH]c3ccccc23)C1c1ccc(O)cc1 (configuration not stated)						28.1
CN(Cc1cc2ccccc2n1Cc1ccc(O)cc1)C(=O)c1ccc(O)cc1						1
